From ChEMBL document CHEMBL4428128, “Design, synthesis, crystal structure, biological evaluation and molecular docking studies of carbazole-arylpiperazine derivatives” (Bioorg Med Chem, 2016)

Tests used:
[1] = biological target: T1, Alpha-1B adrenergic receptor (Rattus norvegicus, UniProt P15823); assay: Antagonistic activity at alpha1B adrenoceptor in Sprague-Dawley rat spleen assessed as inhibition of noradrenaline-induced contractions after 0.5 hrs in presence of alpha2/beta adrenoceptor blocker yohimbine, propranolol by Schild plot analysis; type: tissue-based; conditions: read-out: pA2 (converted)
T1 sequence (P15823 whole entry): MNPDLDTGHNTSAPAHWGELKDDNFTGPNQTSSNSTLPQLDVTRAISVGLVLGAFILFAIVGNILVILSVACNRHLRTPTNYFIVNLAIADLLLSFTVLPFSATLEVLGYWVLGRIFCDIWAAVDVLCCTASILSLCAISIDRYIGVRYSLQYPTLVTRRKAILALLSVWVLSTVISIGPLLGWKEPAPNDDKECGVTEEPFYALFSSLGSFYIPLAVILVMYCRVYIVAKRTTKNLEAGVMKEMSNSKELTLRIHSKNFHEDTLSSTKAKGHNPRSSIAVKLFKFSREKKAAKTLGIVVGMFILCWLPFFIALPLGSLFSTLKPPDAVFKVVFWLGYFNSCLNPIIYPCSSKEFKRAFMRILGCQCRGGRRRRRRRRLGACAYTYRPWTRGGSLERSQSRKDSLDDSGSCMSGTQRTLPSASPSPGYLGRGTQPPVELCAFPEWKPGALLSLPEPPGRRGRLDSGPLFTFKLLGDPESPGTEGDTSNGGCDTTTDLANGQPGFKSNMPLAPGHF

Rattus norvegicus [2] = organism: Rattus norvegicus; assay: Selectivity ratio of antilog of change in pA2 for alpha1D adrenoceptor in Sprague-Dawley rat thoracic aorta to antilog of change in pA2 for alpha1B adrenoceptor in Sprague-Dawley rat spleen
Rattus norvegicus [3] = organism: Rattus norvegicus; assay: Selectivity ratio of antilog of change in pA2 for alpha1A adrenoceptor in Sprague-Dawley rat vas deferens to antilog of change in pA2 for alpha1B adrenoceptor in Sprague-Dawley rat spleen
[4] = biological target: T2, Alpha-1A adrenergic receptor (Rattus norvegicus, UniProt P43140); assay: Antagonistic activity at alpha1A adrenoceptor in Sprague-Dawley rat vas deferens assessed as inhibition of noradrenaline-induced contractions after 0.5 hrs in presence of alpha2/beta adrenoceptor blocker yohimbine, propranolol by Schild plot analysis; conditions: read-out: pA2 (converted)
T2 sequence (P43140 whole entry): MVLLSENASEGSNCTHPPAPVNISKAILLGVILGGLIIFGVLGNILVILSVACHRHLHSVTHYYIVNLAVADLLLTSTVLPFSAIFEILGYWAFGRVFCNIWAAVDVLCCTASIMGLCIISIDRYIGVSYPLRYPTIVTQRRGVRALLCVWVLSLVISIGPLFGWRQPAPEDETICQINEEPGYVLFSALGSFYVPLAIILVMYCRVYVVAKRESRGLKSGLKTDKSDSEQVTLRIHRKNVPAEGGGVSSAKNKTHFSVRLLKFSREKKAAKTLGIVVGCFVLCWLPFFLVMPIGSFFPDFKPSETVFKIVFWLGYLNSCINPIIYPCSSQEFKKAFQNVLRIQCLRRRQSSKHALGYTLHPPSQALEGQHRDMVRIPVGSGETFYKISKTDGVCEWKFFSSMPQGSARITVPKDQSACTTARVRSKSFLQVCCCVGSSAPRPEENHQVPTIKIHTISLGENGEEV

Rattus norvegicus [5] = organism: Rattus norvegicus; assay: Selectivity ratio of antilog of change in pA2 for alpha1D adrenoceptor in Sprague-Dawley rat thoracic aorta to antilog of change in pA2 for alpha1A adrenoceptor in Sprague-Dawley rat vas deferens
[6] = biological target: T3, Alpha-1D adrenergic receptor (Rattus norvegicus, UniProt P23944); assay: Antagonistic activity at alpha1D adrenoceptor in Sprague-Dawley rat thoracic aorta assessed as inhibition of noradrenaline-induced contractions after 0.5 hrs in presence of alpha2/beta adrenoceptor blocker yohimbine, propranolol by Schild plot analysis; conditions: read-out: pA2 (converted)
T3 sequence (P23944 whole entry): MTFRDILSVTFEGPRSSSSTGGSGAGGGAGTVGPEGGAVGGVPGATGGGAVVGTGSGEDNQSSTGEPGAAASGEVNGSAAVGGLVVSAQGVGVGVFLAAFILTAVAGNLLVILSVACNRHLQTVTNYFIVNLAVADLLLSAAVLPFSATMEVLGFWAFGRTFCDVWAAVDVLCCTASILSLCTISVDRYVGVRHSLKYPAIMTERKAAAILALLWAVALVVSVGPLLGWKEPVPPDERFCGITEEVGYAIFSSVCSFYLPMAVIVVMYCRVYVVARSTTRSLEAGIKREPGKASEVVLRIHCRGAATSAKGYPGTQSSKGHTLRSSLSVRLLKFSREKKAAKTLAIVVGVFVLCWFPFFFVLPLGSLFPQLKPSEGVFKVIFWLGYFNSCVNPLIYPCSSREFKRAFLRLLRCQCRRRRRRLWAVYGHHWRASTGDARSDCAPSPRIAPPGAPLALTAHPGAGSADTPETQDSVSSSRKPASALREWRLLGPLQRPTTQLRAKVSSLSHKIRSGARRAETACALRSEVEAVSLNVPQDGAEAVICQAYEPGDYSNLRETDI
Outline: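 Isolated tissue rings (aorta rings about 4 mm) held in Krebs–Henseleit buffer (pH 7.4, 37 °C, O2/CO2 19:1), equilibrated 1.5 h under optimal tension, primed three times with noradrenaline, then washed. Antagonist preincubated 0.5 h. Noradrenaline concentration–response curves run 1 h apart, without and with antagonist, in continuous yohimbine and propranolol. Responses expressed as % of pre-incubation NA Emax.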

| Kb [1] [nM] | Selectivity ratio (Rattus norvegicus [2]) | Selectivity ratio (Rattus norvegicus [3]) | Kb [4] [nM] | Selectivity ratio (Rattus norvegicus [5]) | Kb [6] [nM] | SMILES |
| --- | --- | --- | --- | --- | --- | --- |
| 6920 | 79.4 | 3.7 | 1860 | 21.4 | 87.1 | COc1ccc(N2CCN(CC(O)COc3cccc4[nH]c5ccccc5c34)CC2)cc1 (configuration not stated) |
| 74.1 | 0.5 | 0.2 | 437 | 3.1 | 141 | COc1ccc(OC)c(N2CCN(CC(O)COc3cccc4[nH]c5ccccc5c34)CC2)c1 (configuration not stated) |
